HSP90 inh = HSP90 refolding inhibition in rabbit reticulocyte lysate; luciferase refolding luminescence, 3 h; inhibition, % at 5.6 µM; actives 0.91% (n = 290,000); AID 1789;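 active means inhibition above the screen-wide mean plus 3 SD, computed separately per campaign, cut at about 16% in these data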;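 further: 0% = DMSO wells and 100% = 60 µM geldanamycin wells; inhibitors lower the luminescence because luciferase stays unfolded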
SENP8 block-1 = inhibitors of human SENP8 protease | recombinant SENP8, Nedd8 substrate fluorescence | inhibition, % at 20 µM | actives 0.64% (n = 360,000); in the data active means inhibition mostly above about 40%, no sharp cut-off; inactive means mostly below about 27%
SENP6 block = blocks the human protease SENP6 | Recombinant SENP6 catalytic domain, aminoluciferin luminescence | inhibition, % at 10 µM | actives 1.8% (n = 330,000) | AID 2599;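 active means inhibition above about 50% at the single tested dose, limit read from the data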;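 further: plate controls were DMSO wells with enzyme for no effect and DMSO wells lacking enzyme for full effect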
Target sequence (Q9GZR1 628-1112 limits assumed): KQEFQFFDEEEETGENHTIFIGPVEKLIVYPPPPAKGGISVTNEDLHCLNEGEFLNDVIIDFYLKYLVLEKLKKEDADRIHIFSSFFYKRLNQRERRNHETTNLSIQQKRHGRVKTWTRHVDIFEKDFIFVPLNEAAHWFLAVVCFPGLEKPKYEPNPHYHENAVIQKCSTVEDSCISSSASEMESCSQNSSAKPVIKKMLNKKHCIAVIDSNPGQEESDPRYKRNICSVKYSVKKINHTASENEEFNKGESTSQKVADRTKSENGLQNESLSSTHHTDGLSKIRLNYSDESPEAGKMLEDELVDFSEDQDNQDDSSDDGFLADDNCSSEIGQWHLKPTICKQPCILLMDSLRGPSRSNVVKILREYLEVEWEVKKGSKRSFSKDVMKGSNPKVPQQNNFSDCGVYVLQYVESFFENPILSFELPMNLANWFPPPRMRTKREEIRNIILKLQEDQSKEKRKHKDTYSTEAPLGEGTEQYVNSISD
SENP1 FRET inh = blocks the human SENP1 SUMO protease catalytic domain; recombinant SENP1 catalytic domain, CyPet-SUMO1-YPet FRET cleavage; Q9P0U3; inhibition, % at 10 µM; AID 624204; actives 0.21% (n = 360,000);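 active means inhibition at least 30% at 10 µM, raw YFP signal under a set limit, fluorescence ratio 0.5 to 1.5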;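 further: 0% = enzyme with DMSO and 100% = no enzyme wells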
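Controls: no-enzyme wells low, DMSO-plus-enzyme wells high control. Test system: human recombinant His6-tagged SENP1 catalytic domain enzyme. Reagent: SFCypet-SUMO1-SFYpet FRET protein substrate, 25 nM final. Doses: one dose per compound, 10 µM, 0.5% DMSO. Detection: FRET, CFP and YFP emission. Timing: 50 min reaction at room temperature.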
SENP8 block-2 = inhibitors of human SENP8 protease; Q96LD8; purified SENP8, Z-RLRGG-aminoluciferin cleavage, luminescence; inhibition, % at 10 µM; actives 1.2% (n = 330,000); in the data active means inhibition above about 50%
SENP7 inh = blocks the human protease SENP7 | inhibition, % at 5 µM | actives 1.5% (n = 330,000) | Q9BQF6 | recombinant SENP7, Z-RLRGG-aminoluciferin luminescence, 40 min;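 active means inhibition above about 50% at the single test dose, limit read from the data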;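 further: plate controls were DMSO with enzyme for no effect and no enzyme buffer wells for full effect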
Numbers without * were called inactive. Sampled rows, rich in hits. Any-hit rate of the full collection: about 2.9%.

COc1cc([N+](=O)[O-])cc(/C=N/NC(=O)c2ccc(C)nc2)c1O was read as HSP90 inh -2, SENP8 block-1 27, SENP6 block 75*, SENP1 FRET inh -8, SENP8 block-2 58* and SENP7 inh 77*.
Screening O=C1CSC(=S)N1/N=C/c1ccc(O)c(O)c1O returned HSP90 inh -2, SENP8 block-1 53*, SENP6 block -2, SENP1 FRET inh 12, SENP8 block-2 8 and SENP7 inh 8.
`O=c1c(=NNc2ccccc2Cl)c(=O)c2ccccc12` gave HSP90 inh 26*, SENP8 block-1 40* and SENP1 FRET inh 15.
For Cc1c(N2C(=O)c3ccccc3C2(O)c2ccccc2)c(=O)n(-c2ccccc2)n1C (centres undefined) the results were HSP90 inh -3, SENP8 block-1 5, SENP6 block 95*, SENP1 FRET inh 3, SENP8 block-2 -2 and SENP7 inh -1.
O=C1CCCC2=C1Sc1ccccc1N2 was read as HSP90 inh 4, SENP8 block-1 18, SENP6 block 6, SENP1 FRET inh 52*, SENP8 block-2 2 and SENP7 inh 0.
`CCC(=O)Nc1cccc(-c2nc3ccccc3o2)c1` gave HSP90 inh 8, SENP8 block-1 -9, SENP6 block -16, SENP1 FRET inh 3, SENP8 block-2 -15 and SENP7 inh -7.
`Cc1c(C(C)(C)C)s/c(=N/S(=O)(=O)c2ccccc2)n1C` gave HSP90 inh 12, SENP8 block-1 11, SENP6 block -10, SENP1 FRET inh -1, SENP8 block-2 -11 and SENP7 inh 3.
`COc1cc(/C=C2\SC(=S)N(NS(=O)(=O)c3ccc(C)cc3)C2=O)ccc1O` gave HSP90 inh -1, SENP8 block-1 16, SENP6 block -10, SENP1 FRET inh 91*, SENP8 block-2 0 and SENP7 inh 6.
`Cc1ccc(NS(=O)(=O)c2ccc3c(c2)C(=O)c2ccccc2C3=O)c(C)c1` gave HSP90 inh 0, SENP8 block-1 18 and SENP1 FRET inh 0.
CC(C)(C)NC(=O)CSc1nnc(NC(=O)c2ccccc2Cl)s1 was read as HSP90 inh -8, SENP8 block-1 -3, SENP6 block -6, SENP1 FRET inh 1, SENP8 block-2 0 and SENP7 inh 1.
For COC(=O)C[C@H]1CC[C@@H](NC(=O)Nc2c(C)noc2C)[C@@H](CO)O1 the results were SENP8 block-1 18 and SENP1 FRET inh -1.
COCCN(C(=O)CSc1nnc(-c2ccccc2F)o1)c1c(N)n(Cc2ccccc2)c(=O)[nH]c1=O was read as SENP8 block-1 9 and SENP1 FRET inh -1.
`CN1C(C(=O)Nc2ccc(C(=O)O)cc2)=C(O)c2ccccc2S1(=O)=O` gave SENP8 block-1 -152, SENP6 block 10, SENP1 FRET inh 0, SENP8 block-2 -4 and SENP7 inh 0.
`COc1ccccc1N=c1oc2cc(O)ccc2cc1C(=O)NCC1CCCO1` (centres undefined) gave HSP90 inh 1, SENP8 block-1 -239, SENP6 block -3, SENP1 FRET inh -21, SENP8 block-2 -2 and SENP7 inh 0.
`COc1cccc(CNC(=O)CCC2CCCN(C(=O)c3ccoc3)C2)c1` (centres undefined) gave HSP90 inh 0, SENP8 block-1 6, SENP6 block 13, SENP1 FRET inh 1, SENP8 block-2 2 and SENP7 inh -1.
Screening CCN(CC)c1ccc2nc3ccc(N)cc3[n+](-c3ccccc3)c2c1 returned SENP8 block-1 39*, SENP6 block 32, SENP1 FRET inh 32, SENP8 block-2 36 and SENP7 inh 17.
For Cc1cc(C)nc(NC(=O)/C=C/c2ccccc2Cl)c1 the results were HSP90 inh -1, SENP8 block-1 3, SENP6 block 83*, SENP1 FRET inh 9, SENP8 block-2 -4 and SENP7 inh 81*.
CN(C)c1ccc(/C=N/N=C2/NC(=O)/C(=C/c3ccc([N+](=O)[O-])cc3)S2)cc1 was read as HSP90 inh 15, SENP8 block-1 4, SENP6 block 69*, SENP1 FRET inh 40, SENP8 block-2 36 and SENP7 inh 34.
